This is an account of results in ChEMBL document CHEMBL1138779, “Antitumor agents. 234. Design, synthesis, and biological evaluation of novel 4beta-[(4' '-benzamido)-amino]-4'-o-demethyl-epipodophyllotoxin derivatives” (2004).

Values after ≈ are worked out from the molar mass of the structure shown. Values joined by “and” are separate entries in the source; they are usually repeats but may differ in a detail not shown here. Identical values can stand only once. Active and inactive are the calls of the source. The rule behind the calls is not given here.

In experiment [1] the target is T1, DNA topoisomerase II (Homo sapiens) (UniProt P11388+Q02880). The experiment in a line: Percentage of protein-linked DNA breaks in KB cells by [3H]thymidine incorporation. The experiment is classed as functional, cell-based. Also noted: concentration or dose not given beside the values. A digest of the protocol:
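KB cells labelled overnight with 0.5 µCi/mL [methyl-3H]thymidine ([…]), chased 2 h, then treated in duplicate with compound at 10 µg/mL for 1 h. Protein-associated DNA breaks measured as potassium–SDS precipitable radioactivity. Values expressed relative to VP-16 control set at 100%.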

Experiment [2] addresses T1, DNA topoisomerase II (Homo sapiens). In words: Percentage of protein-linked DNA breaks in KB cells by [3H]thymidine incorporation at 5 ug/mL. The experiment is classed as functional, cell-based. A digest of the protocol: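 [3H]thymidine-prelabelled KB cells (0.5 µCi/mL, overnight, 2 h chase) treated in duplicate with compound at 5 µg/mL for 1 h. Protein-linked DNA breaks read as potassium–SDS precipitable radioactivity, given as percent of the VP-16 control set at 100%.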

Experiment [3] concerns KB. The experiment in a line: Dose required to cause reduction in human nasopharyngeal KB cancer cells after 3 days incubation. The format is functional. As to conditions: 72 h, read-out: ED50 (the source's name). A digest of the protocol:
(§1)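 Cells grown at 37 °C, humidified 5% CO2, in RPMI-1640 with 25 mM HEPES, […], 10% (v/v) FBS and 100 µg/mL kanamycin. Drug exposure for 3 days. ED50 (concentration giving 50% reduction in cell number) interpolated from dose–response data. Triplicate tests, variation no more than 5%; independent ED50 determinations varied no more than 30%.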

Experiment [4] deals with KB. The experiment in a line: Ratio of ED50 for KB-7d cells to that of KB cells. The format is functional, Homo sapiens. A digest of the protocol: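 Relative resistance (fold) taken as ED50 against KB-7d divided by ED50 against KB. Both values come from 3-day drug exposure, with ED50 interpolated from dose–response data as the concentration reducing cell number by 50%.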

Experiment [5] relates to KB. The experiment in a line: Dose required for reduction in human nasopharyngeal KB-7d cancer cells after 3 days incubation. The experiment is classed as functional. As to conditions: 72 h, read-out: ED50 (the source's name). In outline:
as §1

In the next experiment the test system is A549. In words: Dose required for reduction in human lung A549 cancer cells after 3 days incubation. The experiment is classed as functional. As to conditions: A549, 72 h, read-out: ED50 (the source's name). In outline:
as §1

The test system of experiment [6] is KB. The experiment in a line: Dose required for reduction in etoposide resistant human nasopharyngeal KB-7d cancer cells after 3 days incubation. The experiment is classed as functional. As to conditions: 72 h, read-out: ED50 (the source's name). A digest of the protocol: as §1
In experiment [7] the test system is KB. In words: Dose required for reduction in vincristine resistant human nasopharyngeal KB-VIN cancer cells after 3 days incubation. The format is functional. To be noted: 72 h, read-out: ED50 (the source's name). In outline:
as §1

The next experiment concerns U-87 MG. The experiment in a line: Dose required for reduction in human glioblastoma U-87-MG cancer cells after 3 days incubation. The experiment is classed as functional, U-87MG ATCC. As to conditions: 72 h, read-out: ED50 (the source's name). In outline: as §1
A further experiment concerns PC-3. In words: Dose required for reduction in human prostate PC-3 cancer cells after 3 days incubation. As to conditions: PC-3, 72 h, read-out: ED50 (the source's name). The experiment is classed as functional. In outline: as §1
The subject of the next experiment is HCT-8. In words: Dose required for reduction in human ileocecal HCT-8 cancer cells after 3 day incubation. The format is functional. As to conditions: HCT-8, 72 h, read-out: ED50 (the source's name). A digest of the protocol:
as §1

The next experiment deals with MCF7. The experiment in a line: Dose required for reduction in human breast MCF-7 cancer cells after 3 day incubation. The format is functional. To be noted: MCF7, 72 h, read-out: ED50 (the source's name). In outline:
as §1

The subject of a further experiment is 1A9/ptx-10. In words: Dose required for reduction in paclitaxel resistant human ovarian 1A9-PTX10 cancer cells after 3 days incubation. The experiment is classed as functional. As to conditions: 1A9/ptx-10, 72 h, read-out: ED50 (the source's name). A digest of the protocol: as §1
Experiment [8] has as its system CAKI-1. In words: Dose required for reduction in human renal CAKI-1 cancer cells after 3 days incubation; NA = not applicable. The experiment is classed as functional, cell-based. A digest of the protocol: as §1
Experiment [9] relates to KB. In words: Dose required for reduction in camptothecin resistant human nasopharyngeal KB cancer cells after 3 days incubation. The experiment is classed as functional. To be noted: 72 h, read-out: ED50 (the source's name). In outline:
as §1

The next experiment has as its system 1A9. In words: Dose required to cause reduction in human ovarian 1A9 cancer cells after 3 days incubation. The format is functional. To be noted: 1A9, 72 h, read-out: ED50 (the source's name). A digest of the protocol:
as §1

For experiment [10], the system named is CAKI-1. In words: Dose required for reduction in human renal CAKI-1 cancer cells after 3 days incubation. The format is functional. To be noted: CAKI-1, 72 h, read-out: ED50 (the source's name). A digest of the protocol: as §1
The test system of experiment [11] is KB. In words: Dose required to cause reduction in human nasopharyngeal KB-7d cancer cells after 3 days incubation. The format is functional. To be noted: 72 h, read-out: ED50 (the source's name). In outline:
as §1

Consider `COc1cc([C@@H]2c3cc4c(cc3[C@@H](Nc3ccc(C(=O)NCCc5ccc(O)cc5)cc3)[C@H]3COC(=O)[C@H]23)OCO4)cc(OC)c1O`, for which the Activity in experiment [1] is 368%; in experiment [2], 275%. Also, the EC50 came to 0.02 µg/mL in the experiment with KB [3] and 0.8 µg/mL (≈ 1.25 µM) in the experiment with KB [5]. In addition, in the experiment on KB [4], the Relative resistance is 32.

Turning to `COc1cc([C@@H]2c3cc4c(cc3[C@@H](NC(=O)[C@@H](N)Cc3ccc(O)cc3)[C@H]3COC(=O)[C@H]23)OCO4)cc(OC)c1O`, the EC50 was 54.3 µM in the experiment on A549; 30.2 µM in the experiment with KB [6]; 18.8 µM with KB [3]; over 100 µM in the experiment with KB [7]; over 100 µM with U-87 MG; over 100 µM in the experiment with PC-3. For the same molecule, the EC50 was over 100 µM with HCT-8; 41.7 µM in the experiment with MCF7; over 5 µM in the experiment on 1A9/ptx-10; 44.8 µM in the experiment with KB [9]; 3.3 µM in the experiment with 1A9. The ED50 result in the experiment with CAKI-1 [8] was “inactive”.

Consider `COc1cc([C@@H]2c3cc4c(cc3[C@@H](O[C@@H]3O[C@@H]5CO[C@@H](C)O[C@H]5[C@H](O)[C@H]3O)[C@H]3COC(=O)[C@H]23)OCO4)cc(OC)c1O` [ETOPOSIDE], for which the Activity in [1] and in experiment [2] was 100% in each case. For the same molecule, the EC50 with A549 was 10.6 µM; in the experiment on KB [6], 17.2 µM; in the experiment with KB [3], 0.5 µg/mL and 300 nM; with KB [7], over 100 µM; in the experiment on U-87 MG, 73.6 µM; with PC-3, over 100 µM. In addition, the EC50 was 62.9 µM in the experiment with HCT-8; 62.2 µM with MCF7; over 100 µM in the experiment with CAKI-1 [10]; over 5 µM in the experiment on 1A9/ptx-10; 7 µM in the experiment on KB [9]; 0.15 µM in the experiment on 1A9. In addition, the EC50 with KB [11] was over 10 µg/mL. Also, in the experiment with KB [4], the Relative resistance is on record as over 20.

With `COc1cc([C@@H]2c3cc4c(cc3[C@@H](Nc3ccc(NC(=O)[C@@H](Cc5ccc(O)cc5)NC(=O)OCc5ccccc5)cc3)[C@H]3COC(=O)[C@H]23)OCO4)cc(OC)c1O`, the EC50 with A549 was 0.77 µM; in the experiment with KB [3], 0.49 µM; in the experiment on KB [7], over 100 µM; with U-87 MG it was over 100 µM; in the experiment on PC-3, over 100 µM; in the experiment on HCT-8 it was over 100 µM. Also, the EC50 with MCF7 worked out at 1.9 µM; in the experiment on 1A9/ptx-10 it was 0.92 µM; with 1A9, 0.0086 µM. Moreover, the ED50 entry in the experiment with CAKI-1 [8] was “inactive”.
